In data set [1] the test system is dengue virus type 2. The experiment in a line: Antiviral activity against Dengue virus type 2 New Guinea C infected in African green monkey Vero cells assessed as reduction in viral titer at 10 uM after 2 days by Giemsa staining assay relative to control. The format is functional. More on the design: scale not given: the % may be the effect or the level left. The procedure, abridged: (§1)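 Vero cells, 4 × 10^5/well, infected with DENV-2 New Guinea C at MOI 0.2 for 2 h at 37°C, washed, then compound added (10 μM; MPA 1.0 μM). Supernatant taken after 2 days, clarified, 10-fold dilutions plaqued on Vero under methylcellulose for 5 days, fixed, Giemsa-stained; titer as PFU/mL, percent reduction; 10 μM from two experiments, 1.0 μM from one.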

For data set [2], the system named is West Nile virus. The experiment in a line: Antiviral activity against West Nile virus infected in BHK-WII RepRen1B cells assessed as inhibition of viral replication after 3 days by luciferase reporter gene assay. The following applies: 72 h. The format is functional, organism-based. Background: In a reporter assay the amount or activity of a reporter protein is the signal.

A short description of data set [3]: Cytotoxicity against BHK cells infected with Dengue virus replicon assessed as cell viability after 3 days by CellTiter 96 aqueous one solution cell proliferation assay. In kind it is cell-based, Mesocricetus auratus. The following applies: hamster, 72 h. The procedure, abridged:
(§2)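 DENV replicon BHK cells, 1.5 × 10^3/well, plated without antibiotic selection; next day compound in DMSO (10 μM final for screening, or eight serial dilutions), 3 days at 37°C, 5% CO2. Tetrazolium (MTS-type) reagent, absorbance 450 nm, triplicate means versus DMSO wells; CC50 = 50% reduction in proliferation; CC50s mean ± SD of two experiments, top dose 200 μM.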

In the next data set the test system is dengue virus type 3. The experiment in a line: Displacement of [3H]-SAM from biotinylated Dengue virus 3 methyltransferase expressed in Escherichia coli at 20 uM preincubated for 20 mins followed by [3H]-SAM addition measured after 15 mins by scintillation counting analysis. The procedure, abridged: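 Biotinylated refolded E. coli-expressed DENV3 MTase (580 nM) with SPA beads (1.5 mg/mL) and 20 μM competitor (compound, SAM or sinefungin) in Tris pH 7.5 buffer with NaCl, KCl, MgCl2, MnCl2, CHAPS, 20 min at 23°C; 3H-SAM (425 nM) added, 15 min at 23°C, centrifuged, scintillation proximity counting.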
(In general: Displacement assays read how much labelled ligand stays bound in the presence of the test substance.)

A short description of data set [4]: Cytotoxicity against BHK cells infected with West Nile virus replicon assessed as cell viability after 3 days by CellTiter 96 aqueous one solution cell proliferation assay. In kind it is cell-based, Mesocricetus auratus. To be noted: hamster, 72 h. Put shortly: (§3)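 WNV replicon BHK cells, about 3 × 10^3/well, plated without antibiotic selection; next day compound in DMSO (10 μM final for screening, or eight serial dilutions), 3 days at 37°C, 5% CO2. Tetrazolium reagent, absorbance 450 nm, triplicate means versus DMSO wells; CC50 = 50% reduction in proliferation; CC50s mean ± SD of two experiments, top dose 200 μM.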

In data set [5] the test system is Dengue virus. The data set is described as follows: Antiviral activity against Dengue virus infected in BHK pD2-hRucPac-2ATG cells assessed as inhibition of viral replication after 3 days by luciferase reporter gene assay. To be noted: 72 h. In kind it is functional, organism-based. Put shortly:
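BHK DENV subgenomic replicon line carrying Renilla luciferase, kept on 3 μg/mL puromycin; 1.5 × 10^3 cells/well plated without selection, compounds in DMSO added next day to triplicate wells, at 10 μM final for screening or eight serial dilutions. Live-cell Renilla substrate after 3 days, luminescence versus DMSO wells; EC50 = 50% luciferase reduction; MPA 1 μM control.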

In a further data set the test system is Hepatitis C virus. The data set is described as follows: Antiviral activity against HCV. To be noted: Hepacivirus hominis. The format is functional, organism-based.
For data set [6], the system named is Human immunodeficiency virus 1. The experiment in a line: Antiviral activity against HIV1. The format is functional, organism-based.
The nature of data set [7]: Cytotoxicity against BHK cells infected with Dengue virus replicon assessed as cell viability at 10 uM after 3 days by CellTiter 96 aqueous one solution cell proliferation assay relative to control. To be noted: hamster, bhk, 72 h, 10 µM. In kind it is cell-based, Mesocricetus auratus. Put shortly: as §2
In general terms: A replicon is a self-replicating genome or part of one, used to study replication in cells.

Another data set has as its system Human betaherpesvirus 5. The data set is described as follows: Antiviral activity against Human cytomegalovirus. The format is functional, organism-based.
Data set [8] concerns the target Human immunodeficiency virus type 1 reverse transcriptase (Human immunodeficiency virus 1) (UniProt Q72547). The data set is described as follows: Inhibition of HIV1 reverse transcriptase.
Data set [9] has as its system Dengue virus. The data set is described as follows: Antiviral activity against Dengue virus infected in BHK pD2-hRucPac-2ATG cells assessed as inhibition of viral replication at 10 uM after 3 days by luciferase reporter gene assay relative to control. The format is functional. The following applies: 72 h. The procedure, abridged:
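Renilla luciferase-bearing DENV subgenomic replicon BHK cells, kept on 3 μg/mL puromycin, seeded at 1.5 × 10^3/well without selection. Next day, 10 μM final compound in DMSO added to triplicate wells; MPA 1 μM as control inhibitor. After 3 days, medium swapped for live-cell Renilla substrate (1:1000, phenol-red-free DME, 10% FBS). Luminescence read; triplicate mean compared with DMSO-only wells.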

The subject of data set [10] is unidentified influenza virus. The data set is described as follows: Antiviral activity against Influenzae virus. In kind it is functional, organism-based.
Data set [11] is described as follows: Cytotoxicity against BHK cells infected with West Nile virus replicon assessed as cell viability at 10 uM after 3 days by CellTiter 96 aqueous one solution cell proliferation assay relative to control. The following applies: hamster, bhk, 72 h, 10 µM. The format is cell-based, Mesocricetus auratus. Put shortly:
as §3

For data set [12], the system named is West Nile virus. The data set is described as follows: Antiviral activity against West Nile virus infected in BHK-WII RepRen1B cells assessed as inhibition of viral replication at 10 uM after 3 days by luciferase reporter gene assay relative to control. To be noted: 72 h. In kind it is functional. The procedure, abridged:
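Compound (DMSO, 10 μM final) added next day in triplicate; lycorine 1 μM served as control inhibitor. Three days on, live-cell Renilla substrate (1:1000 in phenol-red-free DME, 10% FBS) replaced medium. Luminescence measured; triplicate means compared with DMSO-alone wells.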

The subject of data set [13] is dengue virus type 2. The data set is described as follows: Antiviral activity against Dengue virus type 2 New Guinea C infected in African green monkey Vero cells assessed as reduction in viral titer at 1 uM after 2 days by Giemsa staining assay relative to control. In kind it is functional. Further details: scale not given: the % may be the effect or the level left. Put shortly: as §1

pEC50: −log10 of the molar value. Calls of active or inactive are those of the source. The calls are words filed in the database; no cut-off is given here.

What is called pEC50 is the EC50 on a negative log10 scale, so that one unit is a factor of ten. Usually CC50 stands for the concentration at which the toxic effect on the cells reaches its halfway point. Usually inhibition stands for the percentage by which the read-out fell short of the control. Regarding `Cc1cn([C@H]2C[C@H](NC(=O)CCCCc3ccc(F)cc3)[C@@H](CO[Si](C)(C)C(C)(C)C)O2)c(=O)[nH]c1=O`, the Activity in the data set with dengue virus type 2 [1] is 67%. The figures for the pEC50 in the data set with West Nile virus [2] and with Dengue virus [5] were 4.82 and 5.02, respectively. Besides, the CC50 was found to be 22 µM in data set [3] and 23 µM in [4]. Also, in the data set with dengue virus type 3, the inhibition entry was “Active”.

Take `COc1ccc2cc(-c3cn([C@H]4C[C@H](n5cc(C)c(=O)[nH]c5=O)O[C@@H]4CO[Si](C)(C)C(C)(C)C)nn3)ccc2c1`: the outcome (in the data set with Hepatitis C virus; in data set [6]; with Human betaherpesvirus 5; in [10]) was inactive. The Activity is 98% with dengue virus type 2 [1], 96% in data set [7] and 100% in data set [11]. Also, the pEC50 in the data set with West Nile virus [2] is 5.13; in the data set on Dengue virus [5] it was 5.08. The inhibition result in [8] is “inactive”. Besides, the inhibition at 10 µM in the data set with Dengue virus [9] turned out to be 57%; with West Nile virus [12] it was 92%. In addition, the CC50 in data set [3] was 21 µM; in data set [4], above 200 µM. For the same compound, in the data set on dengue virus type 3, the inhibition entry was “Active”.

As to `COc1c(C)c2c(c(O)c1C/C=C(\C)CCC(=O)O)C(=O)OC2` [MYCOPHENOLIC ACID], the Activity in the data set on dengue virus type 2 [13] came out at 68%.
